Measurements from different studies.
Compare with care: the assays were run in different laboratories.
Target: D(2) dopamine receptor (DRD2, Homo sapiens, UniProt P14416)

`OC(c1ccc(F)cc1)C(F)(F)CCN1CCC(O)(c2ccc(Cl)cc2)CC1` (racemic) gave an inhibition of over 50% (ligand displacement; radioligand; 10 µM).
For `c1ccc(C2(N3CCCCC3)CCCCC2)cc1`, the inhibition was 18.1% (enzyme activity; inhibitor; 10 µM).
For `COc1ccc(N=Nc2ccc3[nH]cc(CCN(C)C)c3c2)cc1`, the inhibition was under 50% (ligand displacement; radioligand; 10 µM).
For `N#CC1(c2ccccn2)CCN(Cc2cc(C(=O)O)c(=O)n3ccccc23)CC1`, the inhibition was -16.8% (cell-free assay; 10 µM).
With `COCc1c(-c2cc3cc(C)cc(OC)c3s2)c2c(N)ncnn2c1CN1CCNC(=O)C1` the inhibition was 19% (ligand displacement; radioligand; 10 µM).
With `Clc1ccc2c(C3CCN(CCc4c[nH]c5ccccc45)CC3)c[nH]c2c1` the inhibition was 98% (ligand displacement; radioligand; 10 µM).
The inhibition of `Cc1c(N2CCNCC2)nc2ccc(Br)cc2c1C(=O)NC[C@H](CCC(=O)O)c1ccccc1Cl` is reported as 2.75% (ligand displacement; 10 µM).
The inhibition of `CCc1ccc(OCC(=O)N2CCN(Cc3ccc4c(c3)OCO4)CC2)c(Br)c1` is reported as 23.1% (enzyme activity; inhibitor; 10 µM).
The Emax of `CNc1nc2cc(OCCCCN3CCC(c4cccc(Cl)c4Cl)CC3)ccc2s1` is reported as under 20% (β-arrestin recruitment; agonist; HTLA).
With `CN(CCN1CCC(OC(=O)Nc2ccccc2-c2ccccc2)CC1)C(=O)c1ccc(CN2CCC(C(N)=O)CC2)cc1` the inhibition was -8% (ligand displacement; radioligand; 1 µM).
The inhibition of `COc1ccc(S(=O)(=O)N2CCCCC2)cc1C` is reported as under 30% (ligand displacement; radioligand; 10 µM).
`CCN(CC)CCCC[C@H](NC(=O)[C@H](CC(C)C)NC(=O)[C@H](C)NC(=O)[C@H](Cc1ccccc1)NC(=O)c1ccc(C(C)(C)C)cc1)C(=O)N[C@@H](CO)C(=O)OC` gave an inhibition of 40% (ligand displacement; radioligand; 10 µM).
`C[C@H](C(=O)N[C@H]1COc2ccccc2[C@@H]1S(C)(=O)=O)c1ccc(F)cc1` gave an inhibition of -3% (cell-free assay; 10 µM).
For `COc1ccc(C(=O)NCc2cc(C(C)C)no2)cc1OC1CCN(C)CC1`, the inhibition was 18% (ligand displacement; radioligand; 10 µM).
`c1ccc(C(NCCNC(c2ccccc2)c2ccccc2)c2ccccc2)cc1` has an inhibition of 31% (cell-free assay; 10 µM).
`CC(C)Cn1cnc2c(N)nc3ccccc3c21` has an inhibition of 14% (ligand displacement; radioligand; 10 µM).
